# Results collected from several papers.
# Lines come from different studies, so protocols differ.
# Observed: cell growth or viability
SMILES,cell line,method,concentration,time,endpoint,result
CCCCC(=O)Nc1ccc(-c2ccc3ncn(CC)c(=O)c3c2)cn1,NCI-H1975,CCK-8,,72 h,IC50,250 nM
COc1cccc(NC(=O)Nc2nc3cc(-c4ccc5ncn(CC(=O)N6CCOCC6)c(=O)c5c4)ccc3s2)c1,NCI-H1975,MTT,,72 h,IC50,> 20000 nM
CCCCCCCCCCCCCCCCCCOc1ccccc1CC(=O)OCC[N+]1(C)CCCC1,NCI-H322M,SRB,10 µM,,inhibition,31.9%
COc1ccc(C(=O)Nc2nc3cc(-c4ccc5ncn(Cc6ccccc6)c(=O)c5c4)ccc3s2)cc1,NCI-H1975,MTT,,72 h,IC50,> 20000 nM
CC(C)(C)[C@H](N)C(=O)Nc1ccccc1/N=c1\cc(-c2ccc3c(c2)OCO3)oc2ccccc12,NCI-H1975,CCK-8,1 µM,,inhibition,3.21%
CCCCCCCCCCCCCCCCCCOc1cccc(CC(=O)OCCC[N+](C)(C)C)c1,NCI-H322M,SRB,10 µM,,inhibition,4.07%
C[C@H](N)C(=O)Nc1ccccc1/N=c1\cc(-c2ccc3c(c2)OCO3)oc2ccccc12,NCI-H1975,CCK-8,1 µM,,inhibition,1.32%
CCCCCCCCCCCCCCCCCCOc1ccc(CC(=O)OCCC[N+](C)(C)C)cc1,NCI-H322M,SRB,10 µM,,inhibition,9.97%
NCCC(=O)Nc1ccccc1/N=c1\cc(-c2ccc3nc(N)oc3c2)oc2ccc(F)cc12,NCI-H1975,CCK-8,1 µM,,inhibition,63.7%
CCCCn1cnc2ccc(-c3ccc(NC(=O)Nc4ccc(F)cc4)nc3)cc2c1=O,NCI-H1975,CCK-8,,72 h,IC50,1410 nM
CCCCCCCCCCCCCCCCCCOc1ccccc1CC(=O)OCCC[N+](C)(C)C,NCI-H322M,SRB,10 µM,,inhibition,15.7%
CCCCC(=O)Nc1ccc(-c2ccc3ncn(CCCC)c(=O)c3c2)cn1,NCI-H1975,CCK-8,,72 h,IC50,310 nM
CCCCNC(=O)Nc1nc2cc(-c3ccc4ncn(Cc5ccccc5)c(=O)c4c3)ccc2s1,NCI-H1975,MTT,,72 h,IC50,7570 nM
NCC(=O)Nc1ccccc1/N=c1\cc(-c2ccc3c(c2)OCCO3)oc2ccccc12,NCI-H1975,CCK-8,1 µM,,inhibition,0.57%
CCCCCCCCCCCCCCCCCCOc1cccc(CC(=O)OCC[N+](CC)(CC)CC)c1,NCI-H322M,SRB,10 µM,,inhibition,22.3%
O=C(Nc1ccc(Br)cc1)Nc1nc2cc(-c3ccc4ncn(Cc5ccccc5)c(=O)c4c3)ccc2s1,NCI-H1975,MTT,,72 h,IC50,> 20000 nM
CCCCCCCCCCCCCCCCCCOc1ccccc1CC(=O)OCC[N+]1(C)CCCCC1,NCI-H322M,SRB,10 µM,,inhibition,15.4%
O=C(Nc1ccccc1/N=c1\cc(-c2ccc3c(c2)OCCO3)oc2cc(F)ccc12)N1CCOCC1,NCI-H1975,CCK-8,1 µM,,inhibition,2.35%
CCCn1cnc2ccc(-c3ccc(NC(=O)CC)nc3)cc2c1=O,NCI-H1975,CCK-8,,72 h,IC50,1080 nM
O=C(Nc1ccc(F)cc1)Nc1nc2cc(-c3ccc4ncn(Cc5ccccc5)c(=O)c4c3)ccc2s1,NCI-H1975,MTT,,72 h,IC50,2340 nM
O=C(Nc1ccc(-c2ccc3ncn(Cc4ccccc4)c(=O)c3c2)cn1)c1ccco1,NCI-H1975,CCK-8,,72 h,IC50,> 10000 nM
O=C(Nc1cccc(F)c1)Nc1nc2cc(-c3ccc4ncn(CCN5CCOCC5)c(=O)c4c3)ccc2s1,NCI-H1975,MTT,,72 h,IC50,> 20000 nM
CCCCCCCCCCCCCCCCCCOc1ccc(CC(=O)OCC[N+]2(C)CCOCC2)cc1,NCI-H322M,SRB,10 µM,,inhibition,3.14%
NCCC(=O)Nc1ccccc1/N=c1\cc(-c2ccc3nc(N)oc3c2)oc2ccccc12,NCI-H1975,CCK-8,1 µM,,inhibition,43.6%
CCCCn1cnc2ccc(-c3ccc(NC(=O)NCc4ccccc4)nc3)cc2c1=O,NCI-H1975,CCK-8,,72 h,IC50,290 nM
Cc1nc(NC(=O)N2CCC[C@H]2C(N)=O)sc1-c1ccnc(C(C)(C)C(F)(F)F)c1,MKN-1,ATP luminescence,,5 days,EC50,2110 nM
Cc1nc(Nc2ncc(C(=O)Nc3c(C)cccc3Cl)s2)cc(N2CC[C@H](O)C2)n1,Pfeiffer,ATP luminescence,10 µM,72 h,inhibition,96%
CC(=O)Nc1nc2cc(-c3ccc4ncn(Cc5ccccc5)c(=O)c4c3)ccc2s1,NCI-H1975,MTT,,72 h,IC50,> 20000 nM
CCCCC(=O)Nc1ccc(-c2ccc3ncn(CCCF)c(=O)c3c2)cn1,NCI-H1975,CCK-8,,72 h,IC50,140 nM
CC(=O)O[C@H]1C(=O)[C@@]2(C)[C@H]([C@H](OC(=O)c3ccccc3)[C@]3(O)C[C@H](OC(=O)[C@H](O)[C@@H](NC(=O)c4ccccc4)c4ccccc4)C(C)=C1C3(C)C)[C@]1(OC(C)=O)CO[C@@H]1C[C@@H]2O,NCI-H1975,MTT,,72 h,IC50,72 nM
COc1ccc2/c(=N/c3ccccc3NC(=O)[C@@H](N)CO)cc(-c3ccc4c(c3)OCCO4)oc2c1,NCI-H1975,CCK-8,1 µM,,inhibition,1.06%
C[C@H](Nc1ccc2c(c1)OCCn1cc(N3C(=O)OC[C@H]3C(F)F)nc1-2)C(N)=O,MKN-1,ATP luminescence,,5 days,EC50,438 nM
CCCCn1cnc2ccc(-c3ccc(NC(=O)Nc4ccc(OC(F)(F)F)cc4)nc3)cc2c1=O,NCI-H1975,CCK-8,,72 h,IC50,470 nM
CNCCC(=O)Nc1ccccc1/N=c1\cc(-c2ccc3nc(N)oc3c2)oc2ccccc12,NCI-H1975,CCK-8,1 µM,,inhibition,43%
